Experimental data pooled from the literature.
Each line is one published result; the experiments were not run side by side.
Read-out: ABTS scavenging

CCOC(=O)c1cc(O)c(O)c(O)c1  IC50 (absorbance): 17700 nM
Fc1ccc2[nH]c(-c3cccc(OCc4ccccc4)c3)nc2c1  IC50 (absorbance): 1850 nM
O=c1c(O[C@@H]2O[C@H](CO)[C@@H](O)[C@H](O)[C@H]2O)c(-c2ccc(O)cc2)oc2cc(O[C@@H]3O[C@H](CO)[C@@H](O)[C@H](O)[C@H]3O)cc(O)c12  IC50 (absorbance): 30600 nM
O=C(Cc1c[nH]c2ccccc12)Nc1ccc(Cl)cc1  IC50: 460 nM
O=C(OC[C@H]1O[C@@H](OC(=O)c2cc(O)c(O)c(O)c2)[C@H](OC(=O)c2cc(O)c(O)c(O)c2)[C@@H](OC(=O)c2cc(O)c(O)c(O)c2)[C@@H]1O)c1cc(O)c(O)c(O)c1  IC50 (absorbance): 3590 nM
CCCCOc1ccc(NC(=O)Cc2c[nH]c3ccccc23)cc1  IC50: 1780 nM
COc1ccc(-c2nc3cc(F)ccc3[nH]2)cc1OCc1ccccc1  IC50 (absorbance): 1720 nM
O=C(Cc1c[nH]c2ccccc12)Nc1ccc(F)cc1F  IC50: 1310 nM
COC(=O)c1cc(O)c(O)c(O)c1  IC50 (absorbance): 14200 nM
O=C(Cc1c[nH]c2ccccc12)Nc1ccc(Br)cc1  IC50: 580 nM
COc1cc(-c2oc3cc(O[C@@H]4O[C@H](CO)[C@@H](O)[C@H](O)[C@H]4O)cc(O)c3c(=O)c2O[C@@H]2O[C@H](CO)[C@@H](O)[C@H](O)[C@H]2O)ccc1O  IC50 (absorbance): 41700 nM
COc1ccc(-c2nc3cc([N+](=O)[O-])ccc3[nH]2)cc1OCc1ccccc1  IC50 (absorbance): 1760 nM
CSc1cccc(NC(=O)Cc2c[nH]c3ccccc23)c1  IC50: 1520 nM
COc1ccc(-c2nc3cc(Cl)ccc3[nH]2)cc1OCc1ccccc1  IC50 (absorbance): 1750 nM
Cc1cc(C(C)(C)C)c(O)c(C(C)(C)C)c1  IC50: 6.99 µg/mL
